For series [1], the system named is Mus musculus. The experiment in a line: Analgesic activity in sc dosed mouse by eddy's hot-plate method. The class given is functional. The method, boiled down:
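Mice were given aqueous solutions of the oxalate salts subcutaneously. Antinociception was read by the Eddy hot-plate method, and analgesic potency was expressed as ED50 in mg/kg.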

The nature of series [2]: (§1) Toxicity in sc dosed mouse. The following applies: in vivo. The class given is organism-based.
Series [3] has as its system Mus musculus. The experiment in a line: Inhibition of morphine-induced response in mouse at 3 mg/kg, sc by tail-flick antagonist assay. In kind it is functional. More on the design: scale not given: the % may be the effect or the level left. The following applies: route subcutaneous.
The subject of series [4] is Mus musculus. Described as §1. The following applies: in vivo. The class given is organism-based.
The subject of series [5] is Mus musculus. The experiment in a line: Inhibition of morphine-induced response in mouse at 1 mg/kg, sc by tail-flick antagonist assay. The class given is functional. More on the design: scale not given: the % may be the effect or the level left. The following applies: route subcutaneous.
Series [6] deals with Mus musculus. The experiment in a line: Inhibition of morphine-induced response in mouse at 0.3 mg/kg, sc by tail-flick antagonist assay. In kind it is functional. Further details: scale not given: the % may be the effect or the level left. The following applies: route subcutaneous.

Activity calls are given as the source filed them. No cut-off for these calls is given here.

What is called ED50 is the dose that gives a 50% effect, or the effect in half of the subjects. In the case of `c1ccc2c(c1)CC1CC2CCN1` (stereo not drawn), it took a dose of 10.2 mg/kg to reach the 50% effect level with Mus musculus [1] (ED50).
The term LD50 denotes the dose expected to kill half of the subjects tested. The molecule `C=CCN1CC2CC(C1)c1ccccc12.O=C(O)C(=O)O` came in with an LD50 in series [2] of 47 mg/kg. Besides, in the series with Mus musculus [1], the ED50 came to 15.6 mg/kg. The molecule also yielded an Activity with Mus musculus [3] of 56%.
Consider `CCCN1CC2CC(C1)c1ccccc12.O=C(O)C(=O)O`, for which the Activity result is listed as “Toxic” with Mus musculus [4] and 47% with Mus musculus [5]. The outcome in the series with Mus musculus [1] was inactive.
Take `CN1CC2CC(C1)c1ccccc12.O=C(O)C(=O)O`: the Activity entry with Mus musculus [4] was “Toxic”. For the same molecule, the outcome in the series on Mus musculus [1] was inactive.
As to `O=C(O)C(=O)O.c1ccc(CCN2CC3CC(C2)c2ccccc23)cc1`, in the series on Mus musculus [4], the Activity result is “Non-toxic”. Besides, the outcome in the series with Mus musculus [1] was inactive.
Regarding `c1ccc2c(c1)C1CCNCC2C1` (stereo not drawn), in the series on Mus musculus [1], the 50% effect level (ED50) was put at a dose of 4.9 mg/kg.
For `O=C(O)C(=O)O.c1ccc2c(c1)C1CC2CN(CC2CC2)C1`, the Activity with Mus musculus [6] is 58%; with Mus musculus [4] it was “Toxic”. Besides, in the series on Mus musculus [1], the result was inactive.
For the molecule `CC(C)=CCN1CC2CC(C1)c1ccccc12.O=C(O)C(=O)O`, the Activity entry in the series with Mus musculus [4] is “Toxic”. In the series on Mus musculus [1], the outcome was inactive.
In the series with Mus musculus [1], `COc1ccc2c3c1O[C@H]1[C@@H](O)C=C[C@H]4[C@@H](C2)N(C)CC[C@@]341` [CODEINE] yielded an ED50 of 5.8 mg/kg.

The record behind these values is ChEMBL document CHEMBL3227998, “Synthesis and pharmacological activity of 2,3,4,5,-tetrahydro-1,5-methano-1H-3-benzazepines” (J Med Chem, 1979).
